In ChEMBL document CHEMBL4680154, “The optimization of xanthine derivatives leading to HBK001 hydrochloride as a potent dual ligand targeting DPP-IV and GPR119” (Eur J Med Chem, 2020):
The source made the active and inactive calls. The calls are words filed in the database; no cut-off is given here.

Tests used:
[1] = target: T1, Glucose-dependent insulinotropic receptor (Homo sapiens, UniProt Q8TDV5); test: Agonist activity at CREB-LBD and Gal4-DBD fused recombinant human GPR119 expressed in HEK293 cells by firefly luciferase assay; format: functional, cell-based
T1 sequence (Q8TDV5 whole entry): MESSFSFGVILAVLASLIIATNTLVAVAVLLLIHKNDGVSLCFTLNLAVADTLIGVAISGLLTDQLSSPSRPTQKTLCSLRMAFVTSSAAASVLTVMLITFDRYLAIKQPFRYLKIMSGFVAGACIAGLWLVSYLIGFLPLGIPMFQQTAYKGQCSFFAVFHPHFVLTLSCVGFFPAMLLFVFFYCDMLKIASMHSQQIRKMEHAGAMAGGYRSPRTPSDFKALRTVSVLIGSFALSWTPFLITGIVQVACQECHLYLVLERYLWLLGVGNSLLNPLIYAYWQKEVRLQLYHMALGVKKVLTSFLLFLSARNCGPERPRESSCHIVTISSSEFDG
How it was run: (§1)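 HEK293 cells transiently transfected with human GPR119, a Gal4-DBD/CREB-LBD fusion and a Gal4 UAS-driven luciferase reporter, then treated with compound (DMSO vehicle). Firefly luciferase luminescence read. Activation fold = compound/vehicle, expressed as percent of the AR231453 activation fold. EC50 obtained by curve fitting.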

[2] = target: T2, Glucose-dependent insulinotropic receptor (Homo sapiens) (UniProt Q8TDV5); test: Agonist activity at CREB-LBD and Gal4-DBD fused recombinant human GPR119 expressed in HEK293 cells at 1 uM by firefly luciferase assay relative to AR231453; format: functional, cell-based; conditions: filed as agonist; how it was run: as §1
T2 sequence (whole entry): T1 sequence (Q8TDV5 whole entry)

DPP8/9 = DPP8/9 (Homo sapiens, UniProt Q6V1X1+Q86TI2); test: Inhibition of recombinant human DPP8/9 expressed in Rosetta cells at 10 uM using Gly-Pro-p-nitroanilide as substrate incubated for 1 hr relative to control; conditions: probe Gly-Pro-p-nitroanilide
Mus musculus [3] = test: Antidiabetic activity in ICR mouse assessed as reduction in blood glucose level at 30 mg/kg, po administered as single dose followed by oral glucose challenge measured after 30 mins by glucose oxidase method; format: functional, organism-based
How it was run: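 Overnight-fasted ICR mice given compound by oral gavage (vehicle distilled water) before a 2 g/kg oral glucose load. Tail-tip blood taken at 0, 30, 60 and 120 min; glucose measured by the glucose oxidase method. n = 10 per group, mean ± SEM.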

Mus musculus [4] = test: Antidiabetic activity in ICR mouse assessed as reduction in blood glucose AUC at 10 mg/kg, po administered as single dose followed by glucose challenge measured upto 120 mins by OGTT relative to control; format: functional; design: scale not given: the % may be the effect or the level left; conditions: time min <=120
How it was run: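 ICR mice were fasted overnight and dosed by oral gavage, with distilled water as vehicle, before an oral glucose load of 2 g/kg. Tail-tip blood was sampled at 0, 30, 60 and 120 min and glucose measured by the glucose oxidase method. AUC was compared with the vehicle group. n = 10 per group, mean ± SEM.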

CC#CCn1c(N2CCC[C@@H](N)C2)nc2c1c(=O)n(CCCN1CCN(c3ncc(C)cn3)CC1)c(=O)n2C
EC50 [1]: 2560 nM | Activity [2]: 60%

CC(C)c1noc(C2CCN(c3ncnc(Nc4ccc(S(C)(=O)=O)cc4F)c3[N+](=O)[O-])CC2)n1
EC50 [1]: 640 nM | Activity [2]: 100%

CC#CCn1c(N2CCC[C@@H](N)C2)nc2c1c(=O)n(CCCN1CCN(c3ncc(F)cn3)CC1)c(=O)n2C
EC50 [1]: 1410 nM | Activity [2]: 78%

CC#CCn1c(N2CCC[C@@H](N)C2)nc2c1c(=O)n(CCCN1CCN(c3ncc(C(F)(F)F)cn3)CC1)c(=O)n2C
EC50 [1]: 4020 nM | Activity [2]: 90%

CC#CCn1c(N2CCC[C@@H](N)C2)nc2c1c(=O)n(CCCN1CCC(c3nc(-c4ccccc4)no3)CC1)c(=O)n2C
Activity [2]: 55%

CC#CCn1c(N2CCC[C@@H](N)C2)nc2c1c(=O)n(CCCN1CCN(c3ncc(OC)cn3)CC1)c(=O)n2C
EC50 [1]: 2260 nM | Activity [2]: 79%

CC#CCn1c(N2CCC[C@@H](N)C2)nc2c1c(=O)n(CCCN1CCC(c3nnnn3-c3ccccc3)CC1)c(=O)n2C
inhibition at 1 h, 10 µM (DPP8/9): 4.6% | Activity [2]: 53%

CC#CCn1c(N2CCC[C@@H](N)C2)nc2c1c(=O)n(CCCN1CCN(c3nc(-c4ccccc4)no3)CC1)c(=O)n2C
Activity (Mus musculus [3]): Active | Activity [2]: 58%

N[C@@H](CC(=O)N1CCn2c(nnc2C(F)(F)F)C1)Cc1cc(F)c(F)cc1F [SITAGLIPTIN]
Activity (Mus musculus [4]): 27.3%

CC#CCn1c(N2CCC[C@@H](N)C2)nc2c1c(=O)n(CCCN1CCN(c3ncc(CC)cn3)CC1)c(=O)n2C
EC50 [1]: 3990 nM | Activity [2]: 85%

CC#CCn1c(N2CCC[C@@H](N)C2)nc2c1c(=O)n(CCCN1CCC(c3cc(-c4ccccc4)on3)CC1)c(=O)n2C
inhibition at 1 h, 10 µM (DPP8/9): 3.3% | Activity [2]: 49%
